Screening results as filed in PubChem BioAssay.
EBNA-1 inh: EBNA-1 DNA-binding inhibitors, primary screen, biochemical, fluorescence polarization. inhibition, % at 14.8 µM. 300,000 tested, 0.34% active; in the data active = inhibition above about 28%
FID counter: compounds displacing fluorescent DNA intercalator, primary screen, artefact control for HCV NS3 helicase inhibitor project, biochemical, FID fluorescence; DNA fluorescent intercalator displacement; 290,000 tested, 0.17% active; inhibition, % at 7.9 µM; in the data active = inhibition above about 37%;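 note: 0% = vehicle and 100% = reference compound; higher means more ethidium bromide displaced from hairpin DNA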
HCV NS3 hel inh: inhibitors of HCV NS3 helicase, primary screen, biochemical, Cy5 molecular beacon fluorescence | NS3 helicase DNA unwinding | inhibition, % at 10.9 µM | 290,000 tested, 0.56% active;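 active = inhibition above the mean of all tested compounds plus 3 SD, set per campaign, cut at about 35% in these data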;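 note: 0% = DMSO wells and 100% = thioflavine S control wells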
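Assay system: hepatitis C virus NS3 helicase domain fragment enzyme. Also added: annealed dual-labelled DNA beacon duplex, ATP-started. Timing: 1 h reaction at 25 °C, ATP-initiated. Technique: Cy5 fluorescence at 0 and 60 min, beacon hairpin quenching. Evaluation: % inhibition of unwinding. Replication: one well per compound.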
NR3A LBD binder: binders of NR3A ligand-binding domain, primary screen, biophysical, differential scanning fluorimetry, uHTS. Glutamate receptor ionotropic, NMDA 3A (GRIN3A) ligand-binding domain. NR3A LBD differential scanning fluorimetry, Tm shift; 0% = protein alone, 100% = glycine-bound protein. Tm shift relative to glycine control, % at 25 µM. 340,000 tested, 2.5% active. AID 1259313, 2017;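 active = melting temperature shift of at least 10% of the positive control shift, at one fixed dose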
ZTA counter: blocks Epstein-Barr virus ZTA, an EBNA-1 counter-screen. 320,000 tested, 0.15% active. inhibition, % at 11 µM. ZTA-DNA binding, fluorescence polarization; in the data active = inhibition above about 33%
Target sequence (P03206 whole entry, looked up): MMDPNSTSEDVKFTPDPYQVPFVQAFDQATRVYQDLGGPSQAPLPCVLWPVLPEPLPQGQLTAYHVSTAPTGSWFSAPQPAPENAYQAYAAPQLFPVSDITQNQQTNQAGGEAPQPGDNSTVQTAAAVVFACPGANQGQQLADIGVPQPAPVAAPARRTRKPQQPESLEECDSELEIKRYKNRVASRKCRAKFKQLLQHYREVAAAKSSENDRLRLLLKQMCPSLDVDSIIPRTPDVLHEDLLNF
FGF22 binding: binders of human FGF22 protein, primary screen, FGF22 synaptogenesis inhibitor project, biophysical, thermal shift, single point. recombinant FGF22 thermal shift, SYPRO orange fluorescence; percent of sucrose octasulfate shift, DMSO zero. AID 651658, 2012. activity (Tm shift, normalised), % at 9.99 µM. Fibroblast growth factor 22 (Homo sapiens), Q9HCT0. 340,000 tested, 1.5% active;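 active = mean Tm shift, scaled 0 neutral to 100 positive control, at about 1.3% or above, every replicate too, limit read from the data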
Target sequence (Q9HCT0 whole entry, looked up): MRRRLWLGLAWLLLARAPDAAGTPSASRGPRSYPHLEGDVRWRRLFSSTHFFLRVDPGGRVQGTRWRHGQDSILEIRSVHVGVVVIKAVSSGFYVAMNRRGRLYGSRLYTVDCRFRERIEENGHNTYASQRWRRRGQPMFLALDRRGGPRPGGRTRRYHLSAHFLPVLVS
EBNA-1 inh conf: EBNA-1 DNA-binding inhibitors, retest, confirmation, biochemical, fluorescence polarization, triplicate; shares compounds with EBNA-1 inh; 830 tested, 35% active; Recombinant EBNA-1 DBD, Cy5-DNA fluorescence polarization; inhibition, % at 14.8 µM;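 active = mean inhibition across replicates above a set limit taken from the earlier primary screen, cut at about 28% in these data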;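 note: plate controls were EBNA-1 protein with DMSO for no effect and wells lacking EBNA-1 for full effect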
ZTA counter trip: EBV Zta DNA binding inhibitors, counter-screen for EBNA-1 inhibitor project, biochemical, fluorescence polarization, triplicate. shares compounds with EBNA-1 inh. Zta-ZRE DNA binding, Cy5 fluorescence polarization. inhibition, % at 11.1 µM. 830 tested, under 10 active;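 active = mean inhibition over triplicates above a set limit taken from the primary EBNA-1 screen, cut at about 37% in these data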;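 note: purified full length Zta protein with Cy5 labeled ZRE DNA probe; 0% = Zta with DMSO and 100% = wells lacking Zta protein; inhibitors lower polarization by freeing the labeled DNA probe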
* = called active by the depositor; · = no result shown. A selection: hits, their analogues and other compounds. The true share with any hit is near 3.6%.

SMILES | EBNA-1 inh | FID counter | HCV NS3 hel inh | NR3A LBD binder | ZTA counter | FGF22 binding | EBNA-1 inh conf | ZTA counter trip
C[C@H]1CN([C@@H](C)CO)C(=O)Cc2cc(NC(=O)Nc3ccc(F)cc3)ccc2O[C@@H]1CN(C)Cc1ccccc1 | · | · | · | · | · | 0 | · | ·
COc1ccc(NC(=O)c2cc(-c3cc(Cl)ccc3O)n[nH]2)c(OC)c1 | 33* | -9 | -4 | 31* | 23 | 0 | 19 | 3
N#Cc1ccsc1NC(=O)COC(=O)c1cc2ccccc2cc1O | 48* | -2 | 13 | -10 | 8 | · | 14 | 5
CSc1cccc(NC(=O)NCc2cccc(CNC(=O)Nc3cccc(SC)c3)c2)c1 | 34* | -2 | -1 | 16* | 7 | 1 | 41* | 3
COc1ccc(CNC(=S)N2CCN(S(=O)(=O)c3cccc(F)c3)CC2)cc1 | 40* | -8 | -14 | -5 | 2 | 0 | 73* | 7
O=C1Nc2ccccc2N=C(c2ccccc2)c2ccccc21 | -9 | -12 | -13 | -2 | -3 | -1 | · | ·
CCOc1ccc(Br)cc1S(=O)(=O)Nc1ccc(C(=O)OCC(=O)N(C)c2ccccc2)cc1 | 26 | -18 | -6 | -1 | 1 | · | · | ·
CC(C)Cn1cc(C(=O)NCc2cccs2)c2c3ccccc3n(C)c2c1=O | 38* | -6 | -2 | 2 | -7 | · | 2 | 11
CCC(C(=O)OCC(=O)Nc1ccc(F)cc1)c1ccccc1 (configuration not stated) | · | · | · | -2 | -6 | 0 | · | ·
c1coc(CNc2nc(N3CCCCC3)nc3ccccc23)c1 | -12 | 8 | -15 | 2 | 4 | · | · | ·
O=C(CN(Cc1ccccc1)S(=O)(=O)c1ccccc1)N/N=C/c1ccc2c(c1)OCO2 | 6 | -10 | -6 | -11 | -2 | 0 | · | ·
Cc1ccc(S(=O)(=O)N2CCCC(C(=O)Nc3ccc(NC(=O)c4ccccn4)cc3)C2)cc1 (configuration not stated) | 78* | -1 | 10 | -6 | 15 | · | 31* | -10
CCCCCCn1cc(C(=O)OCC)c(=O)c2cc(F)c(F)cc21 | 3 | -34 | 6 | 2 | 3 | 0 | · | ·
CCOc1ccc(N2C(=O)CC(NC3CCN(C(=O)c4cccc(Cl)c4)CC3)C2=O)cc1 (configuration not stated) | 50* | -30 | -7 | -1 | 27 | 0 | -9 | -8
O=C(O)c1cccc(NC(=O)c2cn(-c3ccccc3)nc2-c2ccncc2)c1 | 12 | -34 | -4 | 0 | 9 | 0 | · | ·
COC(=O)c1[nH]c2ccc(C)cc2c1NC(=O)C1=COCCO1 | 5 | -7 | -2 | 0 | -7 | · | · | ·
COc1cc2c(C#N)c(N3CCCC3)nc(N)c2c(N)n1 | 3 | 3 | -1 | -4 | -7 | 0 | · | ·
COc1ccc2c3c(n(C)c2c1)[C@H](CO)N(C(=O)Cc1ccccn1)CC31CCN(C)CC1 | · | · | · | · | · | 0 | · | ·
Cc1cccc(C)c1NC(=O)Cn1nnc(C(=O)Nc2ccc(F)cc2F)c1N | 28* | -5 | 8 | 0 | -6 | 0 | 29* | -4
COc1ccc(S(=O)(=O)N[C@H]2CC[C@H](CCNC(=O)c3ccccc3F)O[C@H]2CO)cc1 | · | · | · | · | · | 0 | · | ·
